Measurements pooled from the literature.
Compare with care: the assays were run in different laboratories.
RET M918T: Proto-oncogene tyrosine-protein kinase receptor Ret (RET, Homo sapiens, UniProt P07949, M918T)
RET: Proto-oncogene tyrosine-protein kinase receptor Ret (RET, Homo sapiens, UniProt P07949)
RET V804L: Proto-oncogene tyrosine-protein kinase receptor Ret (RET, Homo sapiens, UniProt P07949, V804L)
RET V804M: Proto-oncogene tyrosine-protein kinase receptor Ret (RET, Homo sapiens, UniProt P07949, V804M)

| SMILES | target | read-out | technique | concentration | remaining binding [%] |
| --- | --- | --- | --- | --- | --- |
| O=C(c1ccc(Nc2nccc(-c3cc4ccccc4s3)n2)cc1)N1CCC(N2CCCC2)CC1 | RET M918T | binding | competition with immobilised ligand | 1 µM | 83 |
| O=C(N[C@H]1CCCCC/C=C\C2C[C@@]2(C(=O)O)NC(=O)[C@@H]2C[C@@H](Oc3ccncc3)CN2C1=O)OC1CCCC1 (stereo partly drawn) | RET | binding | competition with immobilised ligand | 1 µM | 94 |
| C[C@@H](c1ccc(-n2cnc3c(N)ncnc32)cc1)N1CCc2nn(C)c(Cc3ccccc3)c2C1=O | RET | binding | competition with immobilised ligand | 0.1 µM | 81 |
| Nc1ncc2c(n1)-c1c([nH]c3ccc(C#CC4CC4)cc13)CCCC2 | RET V804L | binding | competition with immobilised ligand | 1 µM | 96 |
| N[C@@H]1CCN(c2nccc(-c3cnn4ncccc34)n2)C1 | RET V804L | binding |  | 1 µM | 94 |
| N#Cc1ccccc1CSc1nnc2c(n1)[nH]c1ccccc12 | RET | binding | competition with immobilised ligand | 10 µM | 89 |
| c1cncc(-c2cccc(Nc3nccc(NC4CCCCC4)n3)c2)c1 | RET M918T | binding | competition with immobilised ligand | 10 µM | 2.1 |
| O=C(O)c1cc(-c2ccc(C3CCNCC3)cc2)c2ccc(-c3ccc(C(F)(F)F)cc3)cc2c1 | RET V804M | cell-free assay | competition with immobilised ligand | 1 µM | 100 |
| F[C@@H]1CCN(c2nccc(-c3cnn4ncccc34)n2)C1 | RET M918T | binding |  | 1 µM | 100 |
| COc1ncc2cc3ccccc3nc2c1C#N | RET M918T | cell-free assay | competition with immobilised ligand | 5 µM | 96 |
| CC(C)CC(=O)N1CCc2nc(-c3ccc(Br)cc3)nc(N(C)Cc3ccccc3)c2C1 | RET | cell-free assay | competition with immobilised ligand | 0.1 µM | 68 |
| O=C(Nc1c[nH]nc1C(=O)NC1CCNCC1)c1cc(F)cc(F)c1 | RET V804L | binding | competition with immobilised ligand | 1 µM | 100 |
| O=C(c1ccc(Nc2ncc(Cl)c(-c3ccc(Cl)s3)n2)cc1)N1CCC(N2CCCC2)CC1 | RET | binding | competition with immobilised ligand | 1 µM | 15 |
| Cn1nc(C(F)(F)F)cc1-c1cnc(N2CCc3cc(S(=O)(=O)Nc4c(F)cc(Cl)cc4F)cc(N4CCCC4=O)c32)nc1 | RET V804M | cell-free assay | competition with immobilised ligand | 1 µM | 98 |
| COc1ccnn2ncc(-c3ccnc(N(C)C)n3)c12 | RET V804L | binding |  | 1 µM | 100 |
| Cc1nccc(COC(=O)N2C[C@@H]3[C@@H](CNC(=O)c4ccc5[nH]nnc5c4)[C@@H]3C2)n1 | RET M918T | cell-free assay | competition with immobilised ligand | 1 µM | 100 |
| C=CC(=O)N1CCC(C(=O)NCC(=O)N2CCN(c3nc(-c4cnc(N)nc4C(F)F)nc(N4CCOCC4)n3)CC2)CC1 | RET V804L | binding | competition with immobilised ligand | 1 µM | 100 |
| FC(F)(F)Oc1cccc(-c2cnc3ccc(-c4ccncc4)nn23)c1 | RET | cell-free assay | competition with immobilised ligand | 5 µM | 86 |

| SMILES | target | read-out | technique | concentration | remaining binding [%] |
| --- | --- | --- | --- | --- | --- |
| CN1CCN(c2ccc(Nc3nccc(-c4cccc([N+](=O)[O-])c4)n3)cc2C(F)(F)F)CC1 | RET V804L | binding |  | 10 µM | 41 |
| Cc1cnc(Nc2ccc(C(=O)N3CCC(N4CCCC4)CC3)cc2)nc1-c1cc2ccccc2s1 | RET | binding | competition with immobilised ligand | 1 µM | 12 |
| CCN1CCN(Cc2ccc(C(=O)Nc3ccc(C)c(Oc4ccc5c(c4)CC(=O)N5)c3)cc2C(F)(F)F)CC1 | RET V804L | binding | competition with immobilised ligand | 1 µM | 99 |
| O=C(NCCCN1CCOCC1)c1ccc(Nc2ncc(Cl)c(-c3ccc(Cl)s3)n2)cc1 | RET | binding | competition with immobilised ligand | 1 µM | 24 |
| CN1CCN(c2ccc(Nc3nccc(-c4ccccc4)n3)cc2C(F)(F)F)CC1 | RET V804M | binding |  | 10 µM | 48 |
| CC1CCCN1c1nccc(-c2cnn3ncccc23)n1 (stereo not drawn) | RET V804M | binding |  | 1 µM | 100 |
| O=C(NCC1CCOCC1)c1n[nH]cc1NC(=O)c1c(F)cccc1F | RET | binding | competition with immobilised ligand | 1 µM | 98 |
| C[C@@H]1CN(c2ccc3ncc(-c4ccc5[nH]nc(C6CC6)c5c4)n3n2)C[C@H](C)O1 | RET | binding | competition with immobilised ligand | 50 nM | 88 |
| COc1cnc(Nc2cccc(S(N)(=O)=O)c2)nc1N1CCN(c2ccccc2)CC1 | RET M918T | binding | competition with immobilised ligand | 1 µM | 49 |
| CN(C)c1nccc(-c2cnc3ncccn23)n1 | RET V804M | binding |  | 1 µM | 93 |
| O=C(NCCCN1CCOCC1)c1ccc(Nc2nccc(-c3cc4ccccc4s3)n2)cc1 | RET V804M | binding | competition with immobilised ligand | 1 µM | 81 |
| COc1cnc(Nc2cccc(S(N)(=O)=O)c2)nc1N1CCN(c2ccccc2)C(=O)C1 | RET V804L | binding | competition with immobilised ligand | 1 µM | 98 |
| CNC(=O)Nc1ccc2c(c1)CC[C@@]21OC(=O)N(CC(=O)N(Cc2ccc(F)cc2)[C@@H](C)C(F)(F)F)C1=O | RET V804M | cell-free assay | competition with immobilised ligand | 1 µM | 98 |
| C[C@@H]1CCN(c2nccc(-c3cnn4ncccc34)n2)C1 | RET V804L | binding |  | 1 µM | 100 |
| c1ccc(N2CCN(Cc3nc4ccccc4[nH]3)CC2)nc1 | RET | cell-free assay | competition with immobilised ligand | 1 µM | 100 |
| CNC(=O)[C@@H]1CC[C@@H](n2c(-c3ccc4cnccc4c3)nc3ccc(C(=O)NCc4cccc(C(N)=O)c4)cc32)C1 | RET | binding | competition with immobilised ligand | 1 µM | 96 |
| O=C(c1ccc(Nc2ncc(Cl)c(-c3cc4ccccc4s3)n2)cc1)N1CCC(N2CCCC2)CC1 | RET V804L | binding | competition with immobilised ligand | 1 µM | 23 |
| CN(C(=O)c1ccccc1)c1cc(N(C)c2ccc3c(c2)CCc2ccc(C(=O)NCCN4CCOCC4)cc2C3=O)ccc1F | RET | cell-free assay | competition with immobilised ligand | 1 µM | 95 |
